Assay [1] addresses T1, Androgen receptor (Homo sapiens) (UniProt P10275).
T1 sequence (whole entry): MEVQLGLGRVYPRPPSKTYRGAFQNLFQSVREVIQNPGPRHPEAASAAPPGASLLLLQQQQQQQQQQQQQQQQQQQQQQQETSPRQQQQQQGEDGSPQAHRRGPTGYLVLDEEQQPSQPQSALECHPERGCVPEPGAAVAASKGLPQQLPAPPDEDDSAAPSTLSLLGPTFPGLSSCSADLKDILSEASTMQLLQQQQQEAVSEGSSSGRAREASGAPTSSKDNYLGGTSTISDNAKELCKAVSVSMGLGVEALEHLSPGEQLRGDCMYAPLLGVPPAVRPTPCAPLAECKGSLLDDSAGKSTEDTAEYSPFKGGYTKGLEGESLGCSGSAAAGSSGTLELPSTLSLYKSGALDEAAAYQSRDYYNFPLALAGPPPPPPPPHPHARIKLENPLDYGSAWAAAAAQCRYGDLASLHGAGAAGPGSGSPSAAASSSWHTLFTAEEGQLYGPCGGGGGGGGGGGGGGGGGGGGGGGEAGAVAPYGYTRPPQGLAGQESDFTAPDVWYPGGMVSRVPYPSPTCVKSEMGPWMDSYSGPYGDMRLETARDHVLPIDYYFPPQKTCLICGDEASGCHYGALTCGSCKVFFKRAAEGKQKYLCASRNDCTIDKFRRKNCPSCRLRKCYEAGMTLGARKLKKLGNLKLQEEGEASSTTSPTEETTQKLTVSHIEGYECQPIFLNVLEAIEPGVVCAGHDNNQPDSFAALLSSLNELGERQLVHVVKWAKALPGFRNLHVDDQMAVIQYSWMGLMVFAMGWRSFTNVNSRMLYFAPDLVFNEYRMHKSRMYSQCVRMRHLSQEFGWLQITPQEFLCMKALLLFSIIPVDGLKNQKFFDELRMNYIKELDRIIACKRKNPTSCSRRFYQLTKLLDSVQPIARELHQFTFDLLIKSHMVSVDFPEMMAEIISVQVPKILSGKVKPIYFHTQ
The following applies: at 10 µM.

The subject of a further assay is LNCaP. As to the kind of experiment: Antiproliferative activity against human LNCAP cells after 24 hrs by CCK-8 assay. Format: functional, cell-based. A digest of the protocol: (§1)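 Media with 10% FBS plus penicillin/streptomycin: RPMI1640 (DU145), F12 (LNCaP), DMEM (PC-3). Log-phase cells seeded at 1 × 10^5 cells/mL and grown 24 h at 37 °C, 5% CO2, then given various compound concentrations for 24 h. CCK-8 added for 1 h, absorbance read at 450 nm. Inhibition = (1 − OD treated/OD control) × 100%. IC50 from linear regression; three independent experiments.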

A further assay has as its target T2, Androgen receptor (Rattus norvegicus, UniProt P15207).
T2 sequence (P15207 whole entry): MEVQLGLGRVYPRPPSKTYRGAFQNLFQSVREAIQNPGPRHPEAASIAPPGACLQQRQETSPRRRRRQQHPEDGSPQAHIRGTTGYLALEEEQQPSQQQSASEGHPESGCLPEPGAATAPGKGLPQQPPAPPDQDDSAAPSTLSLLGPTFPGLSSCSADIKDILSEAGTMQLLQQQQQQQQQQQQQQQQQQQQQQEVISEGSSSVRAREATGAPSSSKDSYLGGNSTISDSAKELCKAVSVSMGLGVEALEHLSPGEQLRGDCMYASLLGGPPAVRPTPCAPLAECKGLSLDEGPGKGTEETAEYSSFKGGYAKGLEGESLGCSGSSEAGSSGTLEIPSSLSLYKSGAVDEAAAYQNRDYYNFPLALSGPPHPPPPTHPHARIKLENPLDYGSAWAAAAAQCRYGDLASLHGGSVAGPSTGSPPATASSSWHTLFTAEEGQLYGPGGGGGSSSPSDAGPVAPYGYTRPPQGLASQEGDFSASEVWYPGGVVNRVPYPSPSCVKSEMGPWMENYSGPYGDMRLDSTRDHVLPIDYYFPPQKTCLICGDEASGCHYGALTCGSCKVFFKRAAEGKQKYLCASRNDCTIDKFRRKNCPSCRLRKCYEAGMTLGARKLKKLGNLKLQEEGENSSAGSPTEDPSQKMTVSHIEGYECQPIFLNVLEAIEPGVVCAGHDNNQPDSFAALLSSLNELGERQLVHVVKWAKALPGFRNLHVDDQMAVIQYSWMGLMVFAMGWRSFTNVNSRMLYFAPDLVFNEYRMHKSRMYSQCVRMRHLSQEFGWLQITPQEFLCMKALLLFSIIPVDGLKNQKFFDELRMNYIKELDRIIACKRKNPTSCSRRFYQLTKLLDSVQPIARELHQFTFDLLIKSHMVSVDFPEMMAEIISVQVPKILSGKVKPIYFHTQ
Briefly: Displacement of fluormone-AL Green from His-tagged/GST-fused recombinant rat androgen receptor LBD expressed in insect cells measured after 4 hrs by fluorescence polarization assay.

The next assay deals with PC-3. Briefly: Antiproliferative activity against human PC3 cells after 24 hrs by CCK-8 assay. The format is functional, cell-based. To be noted: PC-3, 24 h. In short, it runs like this:
as §1
On the technique in general: Formazan colour is commonly taken as a measure of viable cells.

Another assay has as its system DU-145. As to the kind of experiment: Antiproliferative activity against human DU145 cells after 24 hrs by CCK-8 assay. Format: functional, cell-based. The following applies: DU-145, 24 h. In short, it runs like this:
as §1

In a further assay the test system is RWPE-1. Briefly: Antiproliferative activity against human RWPE1 cells after 24 hrs by CCK-8 assay. The format is cell-based. The following applies: RWPE-1, 24 h. In short, it runs like this: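 RWPE-1 grown in DMEM with 10% FBS, penicillin 100 U/mL and streptomycin 0.1 mg/mL at 37 °C, 5% CO2. Log-phase cells seeded at 1 × 10^5 cells/mL, cultured 24 h, then exposed to various compound concentrations for 24 h. CCK-8 added, 1 h at 37 °C, absorbance read at 450 nm. Inhibition = (1 − OD treated/OD control) × 100%. IC50 by linear regression of concentration-response curves. Three independent experiments.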

For `Cc1ccc(OCCc2ccc(CN3CCN(c4ccccc4)CC3)cc2)cc1`, the inhibition (as a rule, the percentage by which the read-out fell short of the control) in assay [1] was determined as 54.7%. Also, the IC50 (in general, the concentration that inhibits the measured activity by half) is 5.62 µM with LNCaP; 3.66 µM at Androgen receptor; 1.47 µM in the assay on PC-3; 10.1 µM with DU-145; above 50 µM in the assay with RWPE-1.
Compound `O=[N+]([O-])c1ccc(OCCc2ccc(CN3CCN(c4ccccc4)CC3)cc2)cc1` had an inhibition in assay [1] of 50.1%. Moreover, the half-inhibitory concentration (IC50) with LNCaP amounted to 8.51 µM; on Androgen receptor, 3.82 µM; in the assay with PC-3, 9.23 µM; in the assay with DU-145 it was 8.74 µM; in the assay with RWPE-1 it was 3.87 µM.
Turning to `COc1ccc(OCCc2ccc(CN3CCN(c4ccccc4)CC3)cc2)cc1`, the inhibition in assay [1] stood at 67.1%. The 50% inhibitory concentration (IC50) in the assay on LNCaP was 7.46 µM; on Androgen receptor, 1.15 µM; in the assay with PC-3 it was 8.95 µM; with DU-145 it was 9.79 µM; in the assay on RWPE-1 it was above 50 µM.

The values above are taken from ChEMBL document CHEMBL4308898, “Synthesis and biological evaluation of arylpiperazine derivatives as potential anti-prostate cancer agents” (Bioorg Med Chem, 2019).
